Published values from different studies.
Target: NT-3 growth factor receptor (NTRK3, Homo sapiens, UniProt Q16288)

With `COc1ccnn2ncc(-c3ccnc(N(C)C)n3)c12` the remaining binding was 81% (binding; 1 µM).
`FC(F)(F)Oc1cccc(-c2cnc3ccc(-c4ccncc4)nn23)c1` gave a remaining binding of 20% (cell-free assay, competition with immobilised ligand; 5 µM).
The remaining binding of `C[C@H]1CCN(c2nccc(-c3cnn4ncccc34)n2)C1` is reported as 63% (binding; 1 µM).
The remaining binding of `C=CC(=O)N1CCC(C(=O)NCC(=O)N2CCN(c3nc(-c4cnc(N)nc4C(F)F)nc(N4CCOCC4)n3)CC2)CC1` is reported as 86% (binding, competition with immobilised ligand; 1 µM).
With `O=C(c1ccc(Nc2ncc(Cl)c(-c3ccc(Cl)s3)n2)cc1)N1CCC(N2CCCC2)CC1` the remaining binding was 24% (binding, competition with immobilised ligand; 1 µM).
The remaining binding of `O=C(Nc1c[nH]nc1C(=O)NC1CCNCC1)c1cc(F)cc(F)c1` is reported as 100% (binding, competition with immobilised ligand; 1 µM).
The remaining binding of `COc1cnc(Nc2cccc(S(N)(=O)=O)c2)nc1N1CCN(c2ccccc2)CC1` is reported as 61% (binding, competition with immobilised ligand; 1 µM).
With `CN(c1nccc(-c2cnn3ncccc23)n1)C1CC1` the remaining binding was 100% (binding; 1 µM).
For `CNC(=O)[C@@H]1CC[C@@H](n2c(-c3ccc4cnccc4c3)nc3ccc(C(=O)NCc4cccc(C(N)=O)c4)cc32)C1`, the remaining binding was 100% (binding, competition with immobilised ligand; 1 µM).
`N[C@@H]1CCN(c2nccc(-c3cnn4ncccc34)n2)C1` gave a remaining binding of 100% (binding; 1 µM).
The remaining binding of `CSc1cccnc1N1CCN(Cc2nc3ccccc3[nH]2)CC1` is reported as 83% (cell-free assay, competition with immobilised ligand; 1 µM).
The remaining binding of `COc1ncc2cc3ccccc3nc2c1C#N` is reported as 74% (cell-free assay, competition with immobilised ligand; 5 µM).
`CNC(=O)Nc1ccc2c(c1)CC[C@@]21OC(=O)N(CC(=O)N(Cc2ccc(F)cc2)[C@@H](C)C(F)(F)F)C1=O` gave a remaining binding of 84% (cell-free assay, competition with immobilised ligand; 1 µM).
For `F[C@@H]1CCN(c2nccc(-c3cnn4ncccc34)n2)C1`, the remaining binding was 100% (binding; 1 µM).
`Cc1cc(NC(=O)c2cccc(S(F)(F)(F)(F)F)c2)cc(-n2ccn3nc(-c4cccnc4)cc23)c1` gave a remaining binding of 27.2% (cell-free assay, competition with immobilised ligand; 1 µM).
`c1cncc(-c2cccc(Nc3nccc(NC4CCCCC4)n3)c2)c1` gave a remaining binding of 27% (binding, competition with immobilised ligand; 10 µM).
`CC(=O)N1CCC(c2ccc(C(=O)NC(=N)N)cc2C(F)(F)F)CC1` has a remaining binding of 100% (cell-free assay, competition with immobilised ligand; 1 µM).
`Cc1cnc(Nc2ccc(C(=O)N3CCC(N4CCCC4)CC3)cc2)nc1-c1cc2ccccc2s1` has a remaining binding of 16% (binding, competition with immobilised ligand; 1 µM).
For `Cn1cc(Cl)c2c(Oc3c(F)cc(Nc4cc(Cl)nc(N)n4)cc3F)ccnc21`, the remaining binding was 76% (cell-free assay, competition with immobilised ligand; 0.1 µM).
With `CC1CCCN1c1nccc(-c2cnn3ncccc23)n1` (stereo not shown) the remaining binding was 100% (binding; 1 µM).
`O=C(c1ccc(Nc2ncc(Cl)c(-c3cc4ccccc4s3)n2)cc1)N1CCC(N2CCCC2)CC1` gave a remaining binding of 36% (binding, competition with immobilised ligand; 1 µM).
`O=C(N1CCS(=O)(=O)CC1)N1C[C@H](c2ccc(OC(F)(F)F)cc2)C[C@H](c2nc(C3CC3)no2)C1` has a remaining binding of 100% (cell-free assay, competition with immobilised ligand; 1 µM).
